From ChEMBL document CHEMBL1139365, “Inhibition of MDR1 activity in vitro by a novel class of diltiazem analogues: toward new candidates” (J Med Chem, 2009) come the findings set out here.

Active and inactive are the calls of the source. The calls are words filed in the database; no cut-off is given here.

The subject of experiment [1] is A2780. The experiment can be described thus: Antiproliferative activity against human A2780 cells at 0.6 uM after 3 days by MTT assay. It counts as functional. The conditions noted are these: A2780, 72 h.
Experiment [2] relates to A2780. The experiment in a line: Antiproliferative activity against human A2780 cells after 3 days by MTT assay. As to conditions: for IC50: Homo sapiens, A2780, 72 h. It counts as functional, cell-based. The essentials:
(§1)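 Cells plated 6–8 h in 96-well plates. Compound alone, in duplicate at ≥5 concentrations (3-fold serial dilutions, top 100 μM), with final DMSO […] after predilution in FCS. After 3 days, MTT 4 h at 37 °C, formazan dissolved in DMSO, A540. IC50 taken from single dose–response curves; 3–4 experiments. A2780/DX3 kept doxorubicin-free 2–3 days beforehand.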
A general note: Formazan colour is commonly taken as a measure of viable cells.

Experiment [3] in a line: Antiproliferative activity against human A2780/DX3 cells after 3 days by MTT assay. It counts as functional, cell-based. As to conditions: for IC50: Homo sapiens, A2780/DX3, 72 h. The method in brief:
as §1

The test system of experiment [4] is A2780 ADR. The experiment in a line: Reversal of P-gp 170-mediated multidrug resistance in human A2780/DX3 cells assessed as reduction in doxorubicin IC50 at IC5 pretreated for 6 hrs before doxorubicin administration measured after 3 days by MTT assay. Details: scale not given: the % may be the effect or the level left. It counts as cell-based. The method in brief:
(§2)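 A2780/DX3 cells went into medium holding the modulator at its MTT-derived 0% or 5% growth-inhibition concentration. Doxorubicin (30–0.048 μM serial dilutions, modulator kept constant) was added 6 h later. MTT (2 mg/mL) was added after 3 days for 4 h at 37 °C, formazan dissolved in DMSO, A540 read. IC50 came from dose–response curves, repeated 4–6 times. % reduction is versus doxorubicin alone in the same experiment. Kruskal–Wallis/Mann–Whitney tests.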

For experiment [5], the system named is A2780 ADR. The experiment in a line: Reversal of P-gp 170-mediated multidrug resistance in human A2780/DX3 cells assessed as reduction in doxorubicin IC50 at IC0 pretreated for 6 hrs before doxorubicin administration measured after 3 days by MTT assay. It counts as cell-based. Further details: scale not given: the % may be the effect or the level left. The method in brief: as §2

Experiment [6] deals with A2780 ADR. The experiment in a line: Reversal of P-gp 170-mediated multidrug resistance in human A2780/DX3 cells assessed as increase in intracellular doxorubicin accumulation at 5 times IC5 pretreated for 2 hrs before doxorubicin administration measured after 2 hrs by flow cytometry. It counts as cell-based. The method in brief:
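A2780/DX3 cells (kept in 0.1 μM doxorubicin, drug withdrawn 2–3 days before use) seeded in flasks, grown 24 h to 75–85% confluence. Modulator given at five times the 5%-growth-inhibition concentration for 2 h, then 10 μM doxorubicin for 2 h more. Cells trypsinized, fixed in 3.7% paraformaldehyde/2% sucrose in PBS. Flow cytometry, 488 nm excitation, 575 nm bandpass. Read-out is MFI, with % increase taken from the MFI ratio to doxorubicin alone.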
(A flow cytometer gives signals particle by particle.)

Experiment [7] has as its system A2780 ADR. The experiment in a line: Reversal of P-gp 170-mediated multidrug resistance in human A2780/DX3 cells assessed as increase in intracellular doxorubicin accumulation at 5 times IC5 pretreated for 2 hrs before doxorubicin administration measured after 2 hrs by epifluorescent microscopic analysis. It counts as cell-based. The essentials: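 A2780/DX3 cells on chamber slides at 75–85% confluence, pretreated 2 h with compound at five times the concentration giving 5% growth inhibition. Doxorubicin 10 μM then added for 2 h. Cells washed in cold PBS, fixed in 3.7% paraformaldehyde/2% sucrose, mounted and imaged by epifluorescence at 20X. Untreated and compound-only controls included.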

Experiment [8] can be described thus: Down regulation of P-gp 170 expression in human A2780/DX3 cells after 72 hrs by flow cytometry. It counts as functional, cell-based. The method in brief:
(§3)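 Cells exposed 72 h to compound at concentrations giving 5% or 0% growth inhibition. Then washed in PBS/2% FCS; 2.5 × 10^5 cells stained at 4 °C with anti-Pgp MM4.17 monoclonal, then FITC goat anti-mouse IgG, and analysed by flow cytometry.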

Experiment [9] relates to A2780. The experiment can be described thus: Down regulation of P-gp 170 expression in human A2780 cells after 72 hrs by flow cytometry. It counts as functional, cell-based. The essentials: as §3
Experiment [10] in a line: Antiproliferative activity against human A2780/DX3 cells at 1.2 uM after 3 days by MTT assay. It counts as functional. As to conditions: A2780/DX3, 72 h.
Experiment [11] deals with A2780. The experiment can be described thus: Antiproliferative activity against human A2780 cells at 1.5 uM after 3 days by MTT assay. It counts as functional. As to conditions: A2780, 72 h.
Experiment [12] can be described thus: Blockade of L-type calcium channel.
Experiment [13] can be described thus: Antiproliferative activity against human A2780/DX3 cells at 1.0 uM after 3 days by MTT assay. It counts as functional. The conditions noted are these: A2780/DX3, 72 h.
Experiment [14] has as its system A2780. The experiment in a line: Antiproliferative activity against human A2780 cells at 10 uM after 3 days by MTT assay. It counts as functional. The conditions noted are these: A2780, 72 h.
A short description of experiment [15]: Antiproliferative activity against human A2780/DX3 cells at 6.2 uM after 3 days by MTT assay. It counts as functional. The conditions noted are these: A2780/DX3, 72 h.
Experiment [16] deals with A2780. The experiment can be described thus: Antiproliferative activity against human A2780 cells at 5.3 uM after 3 days by MTT assay. The conditions noted are these: A2780, 72 h. It counts as functional.
Experiment [17] in a line: Antiproliferative activity against human A2780/DX3 cells at 1.9 uM after 3 days by MTT assay. It counts as functional. The conditions noted are these: A2780/DX3, 72 h.
The subject of experiment [18] is A2780. The experiment in a line: Antiproliferative activity against human A2780 cells at 6.1 uM after 3 days by MTT assay. It counts as functional. The conditions noted are these: A2780, 72 h.
Experiment [19] can be described thus: Antiproliferative activity against human A2780/DX3 cells at 0.5 uM after 3 days by MTT assay. It counts as functional. The conditions noted are these: A2780/DX3, 72 h.
For experiment [20], the system named is A2780. The experiment in a line: Antiproliferative activity against human A2780 cells at 1.97 uM after 3 days by MTT assay. It counts as functional. As to conditions: A2780, 72 h.
Experiment [21] is described as follows: Antiproliferative activity against human A2780/DX3 cells at 0.84 uM after 3 days by MTT assay. It counts as functional. As to conditions: A2780/DX3, 72 h.
The test system of experiment [22] is A2780. The experiment in a line: Antiproliferative activity against human A2780 cells at 15.4 uM after 3 days by MTT assay. It counts as functional. As to conditions: A2780, 72 h.
Experiment [23] in a line: Antiproliferative activity against human A2780/DX3 cells at 2.25 uM after 3 days by MTT assay. It counts as functional. As to conditions: A2780/DX3, 72 h.

Broadly, the inhibition is the percentage by which the read-out fell short of the control. By IC50 is commonly meant the midpoint of a concentration-inhibition curve. Turning to `O=c1onc2n1C=CSC2(O)c1ccccc1` (configuration not stated), in the experiment on A2780 [1], 0.6 µM produced 0% inhibition. For the same molecule, the IC5 in the experiment on A2780 [2] amounted to 4.4 µM; in [3], 32.1 µM. For the same molecule, the IC50 (in the experiment with A2780 [2]; in experiment [3]) was more than 100 µM in each case. Besides, the results for the Activity in the experiment with A2780 ADR [4] and with A2780 ADR [5] were -18% and -36%, respectively. In addition, the result (with A2780 ADR [6]; in the experiment with A2780 ADR [7]; in experiment [8]; with A2780 [9]) was inactive. In experiment [10], this molecule came in with an inhibition at 1.2 µM of 0%.

As a reminder, the EC50 is the concentration that produces a half-maximal response. Molecule `CCOC1(c2ccc(Br)cc2)SC=C(C)n2c1noc2=O` (configuration not stated) gave an inhibition at 1.5 µM in the experiment with A2780 [11] of 0%. In addition, the EC50 in experiment [12] was 0.04 µM. Besides, the figures for the IC5 (with A2780 [2]; in experiment [3]) were 3.3 µM and 7.8 µM, respectively. Further, the half-maximal inhibitory concentration (IC50) (in the experiment with A2780 [2]; in experiment [3]) was more than 100 µM in each case. The Activity with A2780 ADR [4] is -8%; with A2780 ADR [5] it was 6%; in the experiment with A2780 ADR [6], less than 48%. Also, at 1 µM the inhibition in experiment [13] was 0%.

For the molecule `CC1=CSC(O)(c2ccccc2)c2noc(=O)n21` (configuration not stated), at 10 µM the inhibition with A2780 [14] was 0%. The figures for the IC5 (in the experiment on A2780 [2]; in [3]) were 100 µM and 49.4 µM, respectively. Moreover, the IC50 (in the experiment on A2780 [2]; in [3]) was more than 100 µM in each case. For the same molecule, the Activity in the experiment with A2780 ADR [4] was -2%; in the experiment with A2780 ADR [5] it was -16%; in the experiment with A2780 ADR [6], less than 48%. Besides, at 6.2 µM the inhibition in experiment [15] was 0%.

`CC1=CSC(O)(c2cccc(C(F)(F)F)c2)c2noc(=O)n21` (configuration not stated) registered an inhibition at 5.3 µM with A2780 [16] of 0%. Besides, the IC5 in the experiment on A2780 [2] is 18.3 µM; in experiment [3] it was 12.6 µM. The values for the IC50 (in the experiment with A2780 [2]; in [3]) were 60 µM and 71 µM, respectively. Also, the Activity in the experiment on A2780 ADR [4] is -4%; with A2780 ADR [5] it was -22%; with A2780 ADR [6], less than 48%. In addition, in experiment [17], the inhibition at 1.9 µM stood at 0%.

In the experiment with A2780 [18], `CC1=CSC(O)(c2ccc(C)cc2)c2noc(=O)n21` (configuration not stated) came in with an inhibition at 6.1 µM of 0%. Besides, the figures for the IC5 (in the experiment with A2780 [2]; in experiment [3]) were 28.8 µM and 31.1 µM, respectively. Also, the IC50 (in the experiment with A2780 [2]; in experiment [3]) was more than 100 µM throughout. In addition, the Activity in the experiment with A2780 ADR [4] is -1%; in the experiment with A2780 ADR [5] it was 4%; with A2780 ADR [6] it was less than 48%. Also, the inhibition at 0.5 µM in experiment [19] was determined as 0%.

The molecule `CC1=CSC(O)(c2cccc(Cl)c2)c2noc(=O)n21` (configuration not stated) had an inhibition at 1.97 µM in the experiment on A2780 [20] of 0%. Moreover, the IC5 in the experiment on A2780 [2] stood at 24.3 µM; in experiment [3], 3.89 µM. In addition, the IC50 (with A2780 [2]; in experiment [3]) was more than 100 µM in each case. Moreover, the Activity with A2780 ADR [4] is 7%; in the experiment on A2780 ADR [5], 7%; with A2780 ADR [6], less than 48%. This molecule also registered an inhibition at 0.84 µM in [21] of 0%.

As to `COc1ccc(C2(O)SC=C(C)n3c2noc3=O)cc1` (configuration not stated), the inhibition at 15.4 µM in the experiment with A2780 [22] amounted to 0%. In addition, the IC5 with A2780 [2] was 40.1 µM; in experiment [3], 26.7 µM. Besides, the IC50 (with A2780 [2]; in [3]) was more than 100 µM each time. Further, the Activity is 12% in the experiment on A2780 ADR [4], 10% with A2780 ADR [5] and less than 48% with A2780 ADR [6]. Further, in experiment [23], testing at 2.25 µM gave an inhibition of 0%.
